MIC and Activity data for 10 compounds are collected here from ChEMBL document CHEMBL4680073, “Total Synthesis of Laspartomycin C and Characterization of Its Antibacterial Mechanism of Action” (J Med Chem, 2016).

≈ marks a conversion by molar mass, not a printed value. Calls of active or inactive are those of the source. No cut-off for these calls is given here. Some results are limits rather than exact numbers.

The test system of test [1] is Staphylococcus simulans. The experiment in a line: Antibacterial activity against Staphylococcus simulans 22 assessed as inhibition of bacterial growth incubated for 16 hrs in presence of 5 mM Ca2+ by broth microdilution assay. The test is classed as functional. In a few lines:
(§1)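 MICs were read in µg/mL against indicator strains S. aureus 29213 and S. simulans 22. The growth medium was supplemented with Ca2+ at 5.0 or 10 mM.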

Test [2] relates to Staphylococcus aureus. The experiment in a line: Antibacterial activity against Staphylococcus aureus ATCC 29213 assessed as inhibition of bacterial growth incubated for 16 hrs by broth microdilution assay. The test is classed as functional. In a few lines:
as §1

Test [3] concerns Staphylococcus aureus. As to the kind of experiment: Antibacterial activity against Staphylococcus aureus ATCC 29213 assessed as inhibition of bacterial growth incubated for 16 hrs in presence of 10 mM Ca2+ by broth microdilution assay. It counts as functional. In a few lines:
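MIC, read in µg/mL, was determined in growth medium supplemented with Ca2+ at a final 10 mM. The same strain was also tested at 5 mM Ca2+ to check how calcium level affects the MIC.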
A general note: In broth dilution the organism is exposed to a series of concentrations in liquid medium.

In test [4] the test system is Staphylococcus simulans. As to the kind of experiment: Antibacterial activity against Staphylococcus simulans 22 assessed as inhibition of bacterial growth incubated for 16 hrs in presence of 10 mM Ca2+ by broth microdilution assay. It counts as functional. The essentials:
as §1

For test [5], the system named is Staphylococcus simulans. The experiment in a line: Antibacterial activity against Staphylococcus simulans 22 assessed as inhibition of bacterial growth incubated for 16 hrs in presence of UDP-GlcNAc by broth microdilution assay. The test is classed as functional, organism-based. The essentials: (§2)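 The antibiotic was pre-incubated with the cell wall precursor (e.g. UDP-GlcNAc, C55-PP, C55-P) before being given to the bacteria, with vancomycin as positive control.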

In test [6] the test system is Staphylococcus simulans. As to the kind of experiment: Antibacterial activity against Staphylococcus simulans 22 assessed as inhibition of bacterial growth incubated for 16 hrs in presence of C15-P by broth microdilution assay. It counts as functional, organism-based. The essentials:
as §2

Test [7] has as its system Staphylococcus simulans. As to the kind of experiment: Antibacterial activity against Staphylococcus simulans 22 assessed as inhibition of bacterial growth incubated for 16 hrs in presence of UDP-MurNAc-pp by broth microdilution assay. The test is classed as functional, organism-based. In a few lines:
as §2

The test system of test [8] is Staphylococcus simulans. The experiment in a line: Antibacterial activity against Staphylococcus simulans 22 assessed as inhibition of bacterial growth incubated for 16 hrs in presence of lipid I by broth microdilution assay. The test is classed as functional, organism-based. In a few lines:
as §2

Test [9] concerns Staphylococcus simulans. The experiment in a line: Antibacterial activity against Staphylococcus simulans 22 assessed as inhibition of bacterial growth incubated for 16 hrs in presence of C15-PP by broth microdilution assay. The test is classed as functional, organism-based. The essentials:
as §2

The test system of test [10] is Staphylococcus simulans. The experiment in a line: Antibacterial activity against Staphylococcus simulans 22 assessed as inhibition of bacterial growth incubated for 16 hrs in presence of lipid II by broth microdilution assay. It counts as functional, organism-based. In a few lines:
as §2

Test [11] relates to Staphylococcus simulans. As to the kind of experiment: Antibacterial activity against Staphylococcus simulans 22 assessed as inhibition of bacterial growth incubated for 16 hrs in presence of C55-PP by broth microdilution assay. The test is classed as functional, organism-based. In a few lines:
as §2

Test [12] can be described thus: Binding affinity to calcium at 60 uM in pH 7.4 buffer by CD spectroscopy.
For test [13], the system named is Staphylococcus simulans. The experiment in a line: Antibacterial activity against Staphylococcus simulans 22 assessed as inhibition of bacterial growth incubated for 16 hrs in presence of C55-P by broth microdilution assay. It counts as functional, organism-based. The essentials: as §2
Test [14] in a line: Binding affinity to undecaprenyl phosphate (C55-P) assessed as reduction in lipid II synthesis at 0.5 to 2 equiv in presence of UDP-GlcNAc, UDPMurNAc-pentapeptide and Micrococcus flavus membrane vesicles and measured after 2 hrs by TLC analysis. To be noted: dose 0.5-2 equiv. In a few lines: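 C55-P was pre-treated with the antibiotic over a range of concentrations. UDP-GlcNAc, UDP-MurNAc-pentapeptide and M. flavus membrane vesicles containing MraY and MurG were then added, and lipid II formation was monitored.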

Test [15] can be described thus: Binding affinity to undecaprenyl phosphate (C55-P) at 0.5 to 2 equiv in Ca2+-containing buffer incubated for 2 hrs by TLC-based binding assay. Conditions: dose 0.5-2 equiv.
Test [16] has as its system Staphylococcus aureus. The experiment in a line: Induction of UDP-MurNAc-pentapeptide accumulation in Staphylococcus aureus ATCC 29213 at 10 times MIC incubated for 60 mins by HPLC analysis. It counts as functional.
Test [17] in a line: Binding affinity to lipid II at 0.5 to 2 equiv in Ca2+-containing buffer incubated for 2 hrs by TLC-based binding assay. To be noted: dose 0.5-2 equiv.

For the compound `CCCCCCCCCC(=O)N[C@@H](Cc1c[nH]c2ccccc12)C(=O)N[C@H](CC(N)=O)C(=O)N[C@@H](CC(=O)O)C(=O)N[C@@H]1C(=O)NCC(=O)N[C@@H](CCCN)C(=O)N[C@@H](CC(=O)O)C(=O)N[C@H](C)C(=O)N[C@@H](CC(=O)O)C(=O)NCC(=O)N[C@H](CO)C(=O)N[C@@H]([C@@H](C)CC(=O)O)C(=O)N[C@@H](CC(=O)c2ccccc2N)C(=O)O[C@@H]1C`, the MIC (commonly the least concentration at which growth counts as inhibited) was 0.031 µg/mL with Staphylococcus simulans [1], 0.25 µg/mL (≈ 0.154 µM) with Staphylococcus aureus [2], 0.125 µg/mL in the test with Staphylococcus aureus [3] and at most 0.031 µg/mL with Staphylococcus simulans [4].
As to `CCCCCCCCCC(=O)N[C@@H](Cc1c[nH]c2ccccc12)C(=O)N[C@H](CC(N)=O)C(=O)N[C@@H](CC(=O)O)C(=O)N[C@H]1CNC(=O)[C@H]2CCCN2C(=O)[C@H]([C@@H](C)CC)NC(=O)[C@@H]([C@@H](C)O)NC(=O)CNC(=O)[C@H](CC(=O)O)NC(=O)[C@@H](C)NC(=O)[C@H](CC(=O)O)NC(=O)CNC(=O)[C@H]2CCCCN2C1=O`, the outcome in the test with Staphylococcus simulans [5], in the test with Staphylococcus simulans [6], in the test with Staphylococcus simulans [7], in the test with Staphylococcus simulans [8], with Staphylococcus simulans [9] and with Staphylococcus simulans [10] was Active. The outcome (with Staphylococcus simulans [11]; in test [12]; in the test with Staphylococcus simulans [13]) was Active. The MIC result in the test with Staphylococcus simulans [4] is “inactive”.
`CCCCCCCCCC(=O)N[C@@H](Cc1c[nH]c2ccccc12)C(=O)N[C@@H](CC(N)=O)C(=O)N[C@@H](CC(=O)O)C(=O)N[C@@H]1C(=O)NCC(=O)N[C@@H](CCCN)C(=O)N[C@H](CC(=O)O)C(=O)N[C@H](C)C(=O)N[C@@H](CC(=O)O)C(=O)NCC(=O)N[C@H](CO)C(=O)N[C@@H]([C@@H](C)CC(=O)O)C(=O)N[C@@H](CC(=O)c2ccccc2N)C(=O)O[C@@H]1C`: the result in the test with Staphylococcus simulans [5], in the test with Staphylococcus simulans [6], in the test with Staphylococcus simulans [7], in the test on Staphylococcus simulans [8], with Staphylococcus simulans [9] and in the test on Staphylococcus simulans [10] was Active. For the same compound, the outcome in the test on Staphylococcus simulans [11] and with Staphylococcus simulans [13] was Active. For the same compound, the result (in test [14]; in test [15]; in the test on Staphylococcus aureus [16]; in test [17]) was inactive.
Take `CCCCCCCCCC(=O)N[C@@H](Cc1c[nH]c2ccccc12)C(=O)N[C@H](CC(N)=O)C(=O)N[C@@H](CC(=O)O)C(=O)N[C@H]1CNC(=O)[C@H]2CCCN2C(=O)[C@H](CCC(=O)O)NC(=O)[C@@H](CO)NC(=O)CNC(=O)[C@H](CC(=O)O)NC(=O)[C@@H](C)NC(=O)[C@H](CC(=O)O)NC(=O)[C@H](CCCN)NC(=O)[C@H]2CCCCN2C1=O`: the outcome in the test with Staphylococcus simulans [5], in the test on Staphylococcus simulans [6], in the test on Staphylococcus simulans [7], in the test on Staphylococcus simulans [8], in the test on Staphylococcus simulans [9] and in the test with Staphylococcus simulans [10] was Active. The result (in the test with Staphylococcus simulans [11]; in [12]; in the test with Staphylococcus simulans [13]) was Active. Moreover, the MIC entry in the test with Staphylococcus simulans [4] was “inactive”.
Regarding `CCCCCCCCCC(=O)N[C@@H](Cc1c[nH]c2ccccc12)C(=O)N[C@H](CC(N)=O)C(=O)N[C@@H](CC(=O)O)C(=O)N[C@H]1CNC(=O)[C@@H](CC(=O)c2ccccc2N)NC(=O)[C@H](CCC(=O)O)NC(=O)[C@@H](CO)NC(=O)CNC(=O)[C@H](CC(=O)O)NC(=O)[C@@H](C)NC(=O)[C@H](CC(=O)O)NC(=O)[C@H](CCCN)NC(=O)CNC1=O`, the outcome with Staphylococcus simulans [5], in the test with Staphylococcus simulans [6], in the test with Staphylococcus simulans [7], with Staphylococcus simulans [8], in the test on Staphylococcus simulans [9] and in the test with Staphylococcus simulans [10] was Active. The result with Staphylococcus simulans [11] and in the test on Staphylococcus simulans [13] was Active.
In the case of `CCCCCCCCCC(=O)N[C@@H](Cc1c[nH]c2ccccc12)C(=O)N[C@H](CC(N)=O)C(=O)N[C@@H](CC(=O)O)C(=O)N[C@H]1CNC(=O)[C@@H](Cc2c[nH]c3ccccc23)NC(=O)[C@H](CCC(=O)O)NC(=O)[C@@H](CO)NC(=O)CNC(=O)[C@H](CC(=O)O)NC(=O)[C@@H](C)NC(=O)[C@H](CC(=O)O)NC(=O)[C@H](CCCN)NC(=O)CNC1=O`, the result with Staphylococcus simulans [5], with Staphylococcus simulans [6], in the test with Staphylococcus simulans [7], in the test with Staphylococcus simulans [8], with Staphylococcus simulans [9] and in the test with Staphylococcus simulans [10] was Active. Further, the result in the test with Staphylococcus simulans [11] and in the test with Staphylococcus simulans [13] was Active.
As for `CN[C@H](CC(C)C)C(=O)N[C@H]1C(=O)N[C@@H](CC(N)=O)C(=O)N[C@H]2C(=O)N[C@H]3C(=O)N[C@H](C(=O)N[C@H](C(=O)O)c4cc(O)cc(O)c4-c4cc3ccc4O)[C@H](O)c3ccc(c(Cl)c3)Oc3cc2cc(c3O[C@@H]2O[C@H](CO)[C@@H](O)[C@H](O)[C@H]2O[C@H]2C[C@](C)(N)[C@H](O)[C@H](C)O2)Oc2ccc(cc2Cl)[C@H]1O`, the result in the test with Staphylococcus simulans [7], with Staphylococcus simulans [8] and in the test on Staphylococcus simulans [10] was inactive.
On to `CCCCCCCCCC(=O)N[C@@H](Cc1c[nH]c2ccccc12)C(=O)N[C@H](CC(N)=O)C(=O)N[C@@H](CC(=O)O)C(=O)N[C@H]1CNC(=O)[C@H]2CCCN2C(=O)[C@H]([C@@H](C)CC)NC(=O)[C@@H]([C@@H](C)O)NC(=O)CNC(=O)[C@H](CC(=O)O)NC(=O)[C@@H](C)NC(=O)[C@H](CC(=O)O)NC(=O)CNC(=O)CNC1=O`, for which the result with Staphylococcus simulans [5], with Staphylococcus simulans [6], with Staphylococcus simulans [7], in the test with Staphylococcus simulans [8], with Staphylococcus simulans [9] and in the test with Staphylococcus simulans [10] was Active. Further, the result in the test on Staphylococcus simulans [11] and in the test with Staphylococcus simulans [13] was Active.
Consider `CCCCCCCCCC(=O)N[C@@H](Cc1c[nH]c2ccccc12)C(=O)N[C@H](CC(N)=O)C(=O)N[C@@H](CC(=O)O)C(=O)N[C@H]1CNC(=O)[C@@H](CC(=O)c2ccccc2N)NC(=O)[C@H](CCC(=O)O)NC(=O)[C@@H](CO)NC(=O)CNC(=O)[C@H](CC(=O)O)NC(=O)[C@@H](C)NC(=O)[C@H](CC(=O)O)NC(=O)[C@H](CCCN)NC(=O)[C@H]2CCCCN2C1=O`, for which the result in the test on Staphylococcus simulans [5], in the test on Staphylococcus simulans [6], in the test with Staphylococcus simulans [7], in the test with Staphylococcus simulans [8], in the test with Staphylococcus simulans [9] and with Staphylococcus simulans [10] was Active. For the same compound, the outcome in the test with Staphylococcus simulans [11] and with Staphylococcus simulans [13] was Active.
Regarding `CCCCCCCCCC(=O)N[C@@H](Cc1c[nH]c2ccccc12)C(=O)N[C@H](CC(N)=O)C(=O)N[C@@H](CC(=O)O)C(=O)N[C@H]1CNC(=O)[C@@H](Cc2c[nH]c3ccccc23)NC(=O)[C@H](CCC(=O)O)NC(=O)[C@@H](CO)NC(=O)CNC(=O)[C@H](CC(=O)O)NC(=O)[C@@H](C)NC(=O)[C@H](CC(=O)O)NC(=O)[C@H](CCCN)NC(=O)[C@H]2CCCCN2C1=O`, the result in the test on Staphylococcus simulans [5], in the test with Staphylococcus simulans [6], in the test on Staphylococcus simulans [7], with Staphylococcus simulans [8], in the test with Staphylococcus simulans [9] and with Staphylococcus simulans [10] was Active. Also, the outcome with Staphylococcus simulans [11] and in the test on Staphylococcus simulans [13] was Active.
